Measurements from ChEMBL document CHEMBL2086252, “Syntheses and evaluation of anticonvulsant activity of novel branched alkyl carbamates” (J Med Chem, 2012).
Active and inactive are the calls of the source. The rule behind the calls is not given here.

Tests used:
[1] = test system: Mus musculus; assay: Anticonvulsant activity in albino CF1 mouse assessed as protection against maximal electroshock-induced seizures at 100 mg/kg, ip after 4 hrs; format: functional, organism-based; parameters: dose 100 mg/kg
Outline: (§1)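 Mice dosed ip at 30, 100 or 300 mg/kg, then tested 0.5 h and 4 h after administration in the MES or scMet test. Protection was recorded as animals protected over animals tested. Neurotoxicity was recorded as motor impairment or sedation, as animals affected over animals tested.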

[2] = test system: Mus musculus; assay: Anticonvulsant activity in albino CF1 mouse assessed as protection against subcutaneous metrazol-induced seizures at 300 mg/kg, ip after 0.5 hrs; format: functional, organism-based; parameters: dose 300 mg/kg; outline: as §1
[3] = test system: Mus musculus; assay: Anticonvulsant activity in albino CF1 mouse assessed as protection against subcutaneous metrazol-induced seizures at 100 mg/kg, ip after 0.5 hrs; format: functional, organism-based; parameters: dose 100 mg/kg; outline: as §1
[4] = test system: Rattus norvegicus; assay: Neurotoxicity in pilocarpine-induced status epilepticus Sprague-Dawley albino rat model assessed as minimal motor impairment at 30 mg/kg, ip after 4 hrs by rotarod test; format: toxicity, organism-based; parameters: dose 30 mg/kg, route intraperitoneal; settings: in vivo
Outline: (§2)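 Rat pilocarpine status epilepticus model: test carbamate given at 0 or 30 min after the first observed Racine stage 3 motor seizure, which marks SE onset. Neurotoxicity was scored within the same model.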

[5] = test system: Mus musculus; assay: Anticonvulsant activity in albino CF1 mouse assessed as protection against maximal electroshock-induced seizures at 300 mg/kg, ip after 0.5 hrs; format: functional, organism-based; parameters: dose 300 mg/kg; outline: as §1
[6] = test system: Rattus norvegicus; assay: Neurotoxicity in pilocarpine-induced status epilepticus Sprague-Dawley albino rat model assessed as minimal motor impairment at 100 mg/kg, ip after 4 hrs by rotarod test; format: toxicity, organism-based; parameters: dose 100 mg/kg, route intraperitoneal; settings: in vivo
[7] = test system: Mus musculus; assay: Anticonvulsant activity in albino CF1 mouse assessed as protection against maximal electroshock-induced seizures at 30 mg/kg, ip after 0.5 hrs; format: functional, organism-based; parameters: dose 30 mg/kg; outline: as §1
[8] = test system: Rattus norvegicus; assay: Anticonvulsant activity in ip dosed Sprague-Dawley albino rat assessed as protection against pilocarpine-induced status epilepticus after 0.5 hrs; format: functional
Outline: (§3)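 Pilocarpine status epilepticus model in rats. Number and severity of convulsive seizures were observed behaviourally.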

[9] = test system: Mus musculus; assay: Anticonvulsant activity in albino CF1 mouse assessed as protection against maximal electroshock-induced seizures at 300 mg/kg, ip after 4 hrs; format: functional, organism-based; parameters: dose 300 mg/kg; outline: as §1
[10] = test system: Mus musculus; assay: Neurotoxicity in albino CF1 mouse assessed as minimal motor impairment at 30 mg/kg, ip after 4 hrs by rotarod test; format: toxicity, organism-based; parameters: dose 30 mg/kg, route intraperitoneal; settings: in vivo; outline: as §1
[11] = test system: Mus musculus; assay: Neurotoxicity in albino CF1 mouse assessed as minimal motor impairment at 100 mg/kg, ip after 4 hrs by rotarod test; format: toxicity, organism-based; parameters: dose 100 mg/kg, route intraperitoneal; settings: in vivo; outline: as §1
[12] = test system: Mus musculus; assay: Anticonvulsant activity in albino CF1 mouse assessed as protection against maximal electroshock-induced seizures at 30 mg/kg, ip after 4 hrs; format: functional, organism-based; parameters: dose 30 mg/kg; outline: as §1
[13] = test system: Rattus norvegicus; assay: Neurotoxicity in pilocarpine-induced status epilepticus Sprague-Dawley albino rat model assessed as minimal motor impairment at 30 mg/kg, ip after 1 hr by rotarod test; format: toxicity, organism-based; parameters: dose 30 mg/kg, route intraperitoneal; settings: in vivo; outline: as §2
[14] = test system: Rattus norvegicus; assay: Neurotoxicity in pilocarpine-induced status epilepticus Sprague-Dawley albino rat model assessed as minimal motor impairment at 30 mg/kg, ip after 0.5 hrs by rotarod test; format: toxicity, organism-based; parameters: dose 30 mg/kg, route intraperitoneal; settings: in vivo; outline: as §2
[15] = test system: Mus musculus; assay: Anticonvulsant activity in albino CF1 mouse assessed as protection against subcutaneous metrazol-induced seizures at 300 mg/kg, ip after 4 hrs; format: functional, organism-based; parameters: dose 300 mg/kg; outline: as §1
[16] = test system: Mus musculus; assay: Anticonvulsant activity in albino CF1 mouse assessed as protection against subcutaneous metrazol-induced seizures at 30 mg/kg, ip after 0.5 hrs; format: functional, organism-based; parameters: dose 30 mg/kg; outline: as §1
[17] = test system: Mus musculus; assay: Anticonvulsant activity in albino CF1 mouse assessed as protection against maximal electroshock-induced seizures at 100 mg/kg, ip after 0.5 hrs; format: functional, organism-based; parameters: dose 100 mg/kg; outline: as §1
[18] = test system: Rattus norvegicus; assay: Anticonvulsant activity in Sprague-Dawley albino rat assessed as protection against pilocarpine-induced status epilepticus at 65 mg/kg, ip; format: functional, organism-based; parameters: dose 65 mg/kg; outline: as §3
[19] = test system: Rattus norvegicus; assay: Neurotoxicity in pilocarpine-induced status epilepticus Sprague-Dawley albino rat model assessed as minimal motor impairment at 100 mg/kg, ip after 0.5 hrs by rotarod test; format: toxicity, organism-based; parameters: dose 100 mg/kg, route intraperitoneal; settings: in vivo
[20] = test system: Rattus norvegicus; assay: Neurotoxicity in pilocarpine-induced status epilepticus Sprague-Dawley albino rat model assessed as minimal motor impairment at 100 mg/kg, ip after 2 hrs by rotarod test; format: toxicity, organism-based; parameters: dose 100 mg/kg, route intraperitoneal; settings: in vivo
[21] = test system: Rattus norvegicus; assay: Neurotoxicity in pilocarpine-induced status epilepticus Sprague-Dawley albino rat model assessed as minimal motor impairment at 100 mg/kg, ip after 0.25 hr by rotarod test; format: toxicity, organism-based; parameters: dose 100 mg/kg, route intraperitoneal; settings: in vivo
[22] = test system: Mus musculus; assay: Anticonvulsant activity in albino CF1 mouse assessed as protection against subcutaneous metrazol-induced seizures at 100 mg/kg, ip after 4 hrs; format: functional, organism-based; parameters: dose 100 mg/kg; outline: as §1
[23] = test system: Rattus norvegicus; assay: Neurotoxicity in pilocarpine-induced status epilepticus Sprague-Dawley albino rat model assessed as minimal motor impairment at 30 mg/kg, ip after 2 hrs by rotarod test; format: toxicity, organism-based; parameters: dose 30 mg/kg, route intraperitoneal; settings: in vivo; outline: as §2
[24] = test system: Mus musculus; assay: Neurotoxicity in albino CF1 mouse assessed as minimal motor impairment at 30 mg/kg, ip after 0.5 hrs by rotarod test; format: toxicity, organism-based; parameters: dose 30 mg/kg, route intraperitoneal; settings: in vivo; outline: as §1
[25] = test system: Mus musculus; assay: Neurotoxicity in albino CF1 mouse assessed as minimal motor impairment at 300 mg/kg, ip after 0.5 hrs by rotarod test; format: toxicity, organism-based; parameters: dose 300 mg/kg, route intraperitoneal; settings: in vivo; outline: as §1
[26] = test system: Rattus norvegicus; assay: Neurotoxicity in pilocarpine-induced status epilepticus Sprague-Dawley albino rat model assessed as minimal motor impairment at 30 mg/kg, ip after 0.25 hr by rotarod test; format: toxicity, organism-based; parameters: dose 30 mg/kg, route intraperitoneal; settings: in vivo; outline: as §2
[27] = test system: Mus musculus; assay: Anticonvulsant activity in albino CF1 mouse assessed as protection against subcutaneous metrazol-induced seizures at 30 mg/kg, ip after 4 hrs; format: functional, organism-based; parameters: dose 30 mg/kg; outline: as §1
[28] = test system: Mus musculus; assay: Neurotoxicity in albino CF1 mouse assessed as minimal motor impairment at 300 mg/kg, ip after 4 hrs by rotarod test; format: toxicity, organism-based; parameters: dose 300 mg/kg, route intraperitoneal; settings: in vivo; outline: as §1
[29] = test system: Rattus norvegicus; assay: Neurotoxicity in pilocarpine-induced status epilepticus Sprague-Dawley albino rat model assessed as minimal motor impairment at 65 mg/kg, ip after 0.5 hrs by rotarod test; format: toxicity, organism-based; parameters: dose 65 mg/kg, route intraperitoneal; settings: in vivo; outline: as §2

Q: Which results are given for `CCC(C)C(COC(N)=O)C(C)C` (racemic)?
A: Activity [1]: inactive; Activity [2]: Active; Activity [3]: Active; Activity [4]: Non-toxic; Activity [5]: Active; Activity [6]: Non-toxic; Activity [7]: inactive; ED50 [8]: 114 mg/kg; ED97 [8]: 199 mg/kg; Activity [9]: inactive; Activity [10]: Non-toxic; Activity [11]: Non-toxic; Activity [12]: inactive; Activity [13]: Non-toxic; Activity [14]: Non-toxic; Activity [15]: inactive; Activity [16]: inactive; Activity [17]: Active; Activity [18]: Active; Activity [19]: Toxic; Activity [20]: Non-toxic; Activity [21]: Toxic; Activity [22]: inactive; Activity [23]: Non-toxic; Activity [24]: Non-toxic; Activity [25]: Toxic; Activity [26]: Non-toxic; Activity [27]: inactive; Activity [28]: Non-toxic; Activity [29]: Non-toxic
